pIC50: −log10 of the molar value. Activity calls are given as the source filed them. The rule behind the calls is not given here.
Key:
[1] = molecular target: T1, Polyunsaturated fatty acid 5-lipoxygenase (Rattus norvegicus, UniProt P12527); test: In vitro inhibition of 5-lipoxygenase (5-lo) from the 20000 g supernatant of RBI-1 cells; assay type: cell-based
T1 sequence (P12527 whole entry): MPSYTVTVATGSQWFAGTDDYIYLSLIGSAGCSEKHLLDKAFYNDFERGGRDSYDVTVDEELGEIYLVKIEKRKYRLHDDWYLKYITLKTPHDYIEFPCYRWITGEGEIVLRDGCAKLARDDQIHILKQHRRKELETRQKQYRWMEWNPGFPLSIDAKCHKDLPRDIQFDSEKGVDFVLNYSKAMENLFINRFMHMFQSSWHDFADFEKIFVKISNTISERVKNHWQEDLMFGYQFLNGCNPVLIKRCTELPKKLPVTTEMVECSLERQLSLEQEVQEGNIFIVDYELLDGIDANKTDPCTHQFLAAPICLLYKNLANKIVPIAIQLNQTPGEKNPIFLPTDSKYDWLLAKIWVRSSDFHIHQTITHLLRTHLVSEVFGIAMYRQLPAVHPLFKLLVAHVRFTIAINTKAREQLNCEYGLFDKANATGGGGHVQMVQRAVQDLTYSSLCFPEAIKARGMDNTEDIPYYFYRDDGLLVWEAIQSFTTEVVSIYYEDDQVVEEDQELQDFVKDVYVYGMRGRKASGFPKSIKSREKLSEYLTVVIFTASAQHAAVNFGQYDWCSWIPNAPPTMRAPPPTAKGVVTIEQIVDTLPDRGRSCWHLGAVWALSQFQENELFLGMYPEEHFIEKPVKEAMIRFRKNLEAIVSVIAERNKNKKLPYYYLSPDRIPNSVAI

[2] = molecular target: T1, Polyunsaturated fatty acid 5-lipoxygenase; test: Inhibition of 5-lipoxygenase (5-lo) in intact rat polymorphonuclear leukocyte RPMNL
Outline: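 Pleural PMNL from carrageenan-injected male Sprague-Dawley rats (200-250 g). Erythrocytes lysed with water, cells washed and held in HEPES/Earle's salts pH 7.0 with 1 mg/mL BSA. 5×10^6 cells preincubated 15 min at 37 °C with compound or DMSO (final 2%). Stimulated with A23187 (final 8.3 μM) for 10 min, stopped on ice. Methanol extracts assayed for LTB₄ by HPLC.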

[3] = molecular target: T2, Polyunsaturated fatty acid 5-lipoxygenase (Homo sapiens, UniProt P09917); test: The compound was tested for the inhibition of 5-lipoxygenase (5-lo) in human whole blood (HWBL); assay type: tissue-based
T2 sequence (P09917 whole entry): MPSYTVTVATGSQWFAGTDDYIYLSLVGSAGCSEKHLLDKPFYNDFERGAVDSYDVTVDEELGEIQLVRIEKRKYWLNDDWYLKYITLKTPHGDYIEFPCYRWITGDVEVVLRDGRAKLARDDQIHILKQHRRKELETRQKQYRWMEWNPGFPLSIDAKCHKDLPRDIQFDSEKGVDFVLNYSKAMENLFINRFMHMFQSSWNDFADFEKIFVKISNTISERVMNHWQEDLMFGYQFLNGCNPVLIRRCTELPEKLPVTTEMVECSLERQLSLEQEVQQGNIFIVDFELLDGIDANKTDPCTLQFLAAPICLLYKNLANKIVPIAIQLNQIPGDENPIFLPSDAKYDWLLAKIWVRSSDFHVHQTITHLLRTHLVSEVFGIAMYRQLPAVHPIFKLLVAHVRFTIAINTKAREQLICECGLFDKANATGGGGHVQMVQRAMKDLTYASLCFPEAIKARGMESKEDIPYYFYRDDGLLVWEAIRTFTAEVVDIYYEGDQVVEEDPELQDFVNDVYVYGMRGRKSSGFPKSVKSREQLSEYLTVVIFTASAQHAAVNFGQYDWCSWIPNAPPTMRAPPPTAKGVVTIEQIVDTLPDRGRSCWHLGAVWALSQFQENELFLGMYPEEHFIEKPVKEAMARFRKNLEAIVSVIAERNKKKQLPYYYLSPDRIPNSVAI
Outline: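 Heparinized (20 units/mL) human blood preincubated 15 min at 37 °C with compound or vehicle. Challenged with A23187 in DMSO (final 50 μM) for 30 min, then chilled and centrifuged. Plasma extracted with 4 volumes methanol for at least 2 h at 3 °C. LTB₄ measured by RIA or EIA.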

[4] = molecular target: T3, Polyunsaturated fatty acid 5-lipoxygenase (Rattus norvegicus) (UniProt P12527); test: The compound was tested for the in vitro inhibition of 5-lipoxygenase (5-lo) from the 20000 g supernatant of RBI-1 cells; NS indicates nonsignificant inhibition at 32 uM concentration; assay type: cell-based
T3 sequence (whole entry): T1 sequence (P12527 whole entry)
Outline: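 20000g supernatant of homogenized RBL-1 cells (7.5 × 10⁶ cell equiv/mL) preincubated 20 min at 37 °C with inhibitor or 2% Me₂SO vehicle in pH 6.8 BES/PIPES buffer with EDTA, NaCl, 0.7 mM CaCl₂. Reaction started with 66 μM [¹⁴C]arachidonic acid. [¹⁴C]-5-HETE counted by scintillation, corrected for [³H]-5-HETE recovery.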

| pIC50 [1] | Compound | also measured |
| --- | --- | --- |
| 5.66 | Oc1nc(-c2ccc(-c3ccccc3)cc2)sc1-c1ccccc1 |  |
| 5.85 | CC(=O)c1ccc(-c2nc(O)c(C)s2)cc1 |  |
| 5.85 | CC(=O)Oc1nc(-c2ccc(-c3ccccc3)cc2)sc1-c1ccccc1 | pIC50 [2]: 6.05 |
| 5.57 | Cc1sc(-c2ccc(SC(F)(F)F)cc2)nc1O |  |
| 5.96 | Oc1nc(-c2cccnc2)sc1-c1ccccc1 | pIC50 [3]: 5.54 |
| 4.52 | Cc1sc(-c2ccc(C(=O)O)cc2)nc1O |  |
|  | Nc1nc(-c2ccccc2)sc1-c1ccccc1 | inhibition [4]: inactive |
|  | CCOC(=O)c1nc(O)c(C)s1 | inhibition [4]: inactive |
|  | CCCCc1sc(-c2ccccc2)nc1OC(C)=O | pIC50 [2]: 6.30 |
| 4.85 | Cc1sc(-c2ccncc2)nc1O |  |
| 5.16 | Oc1sc(-c2ccccc2)nc1-c1ccccc1 |  |
| 5.85 | Cc1sc(-c2cccs2)nc1O |  |
|  | CCCc1sc(-c2ccccc2)nc1OC(=O)OCC | pIC50 [2]: 6.15; pIC50 [3]: 5.35 |
| 6.15 | Cc1nc(O)c(-c2ccccc2)s1 | pIC50 [3]: 5.29 |
| 6.10 | Cc1ccc(-c2nc(O)c(-c3ccccc3)s2)cc1 | pIC50 [3]: 6.13 |
|  | COC(=O)Cc1sc(-c2ccccc2)nc1O | pIC50 [2]: 5.68 |
| 5.68 | Cc1sc(-c2ccccn2)nc1O |  |
| 5.60 | Cc1sc(-c2ccc(C(F)(F)F)cc2)nc1O |  |
|  | Cc1ccc(-c2nc(O)c(C)s2)cc1 | pIC50 [2]: 5.92 |
| 4.85 | CC(=O)Oc1nc(-c2ccc(C(=O)O)cc2)sc1C |  |
| 4.51 | Cc1sc(-c2cc[nH]n2)nc1O |  |

| pIC50 [1] | Compound | also measured |
| --- | --- | --- |
|  | Cc1sc(C(=O)O)nc1O | inhibition [4]: inactive |
| 6.40 | CC(=O)Oc1nc(-c2ccccc2)sc1-c1ccccc1 | pIC50 [3]: 6.35 |
| 5.80 | Cc1sc(-c2ccc([N+](=O)[O-])cc2)nc1O |  |
| 5.62 | Cc1sc(-c2ccco2)nc1O |  |
| 5.14 | CCCCCC/C(O)=C\C/C=C\C/C=C\C=C\CCCCC(=O)O |  |
|  | COc1nc(-c2ccccc2)sc1-c1ccccc1 | inhibition [4]: inactive |
|  | CCOC(=O)Cc1nc(O)c(C)s1 | inhibition [4]: inactive |
| 5.66 | Cc1sc(-c2ccc(S(N)(=O)=O)cc2)nc1O |  |
| 5.96 | COc1ccc(-c2nc(O)c(C)s2)cc1 |  |
| 5.32 | Cc1sc(-c2ccc(C(N)=O)cc2)nc1O |  |
| 6.28 | CCCc1sc(-c2ccccc2)nc1OC(C)=O | pIC50 [2]: 6.18 |
| 5.04 | CCCCC(=O)Oc1nc(-c2ccccc2)sc1-c1ccccc1 |  |
| 4.74 | CCCCc1sc(-c2ccccc2)nc1O |  |
| 4.82 | Cc1sc(-c2ccc(N)cc2)nc1O |  |
| 5.55 | CCCc1sc(-c2ccccc2)nc1OC(=O)OCc1ccccc1 | pIC50 [2]: 5.92 |
| 5.89 | CCCCCC(=O)Oc1nc(-c2ccccc2)sc1-c1ccccc1 | pIC50 [2]: 6.30 |
| 6.27 | Oc1nc(-c2ccncc2)sc1-c1ccccc1 |  |
| 5.92 | O=C(O)c1ccc(-c2nc(O)c(-c3ccccc3)s2)cc1 |  |
|  | CCCc1sc(-c2ccccc2)nc1OS(C)(=O)=O | inhibition [4]: inactive |
| 4.80 | Cc1sc(-c2cnc3ccccc3c2)nc1O |  |

| Compound | pIC50 [1] | also measured |
| --- | --- | --- |
| CCCCNC(=O)Oc1nc(-c2ccccc2)sc1CCC | 4.62 | pIC50 [2]: 6.10; pIC50 [3]: 5.26 |
| CCCc1sc(-c2ccccc2)nc1OC(=O)NC | 5.06 | pIC50 [2]: 6.40; pIC50 [3]: 5.29 |
| CCCc1sc(-c2ccccc2)nc1OC(=O)Nc1ccccc1 | 6.34 | pIC50 [2]: 6.00 |
| CCCCC/C=C/C/C=C/C/C=C/C/C=C/CCCC(=O)NO | 5.66 |  |
